Tests used:
[1] = system: WiDr; assay: Activity against human colon carcinoma sensitive WiDr cell line.; format: functional, cell-based
[2] = system: OVCAR-3; assay: Antitumor activity against human ovarian OVCAR-3 cell lines.; format: functional, cell-based
In short: (§1)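 Cultured human tumor cells (melanoma UACC375, ovarian OVCAR3) under continuous drug exposure. Growth was read by sulforhodamine or MTT assay. Five concentrations per analogue, six determinations per concentration. IC50 values were derived from these.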

[3] = system: L1210; assay: Compound was tested for antitumor activity against l. Sensitive leukemia cell lines (L1210).; format: functional, cell-based; details: Mus musculus
In short: (§2)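 Murine L1210 leukemia cells, sensitive or MDR subline, in culture. Continuous drug exposure during MTT assay. Five concentrations per analogue, six determinations per concentration. The IC50 was derived.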

[4] = system: WiDr; assay: Activity against human colon carcinoma multi drug resistant (MDR)-WiDr cell line.; format: functional, cell-based
[5] = species: Rattus norvegicus; assay: Cardiotoxicity measured by the ATP/protein ratio compared with untreated controls using neonatal rat heart myocyte assay.; format: functional
In short: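 Neonatal rat heart myocytes exposed to drug for 1 h. The ATP/protein ratio was measured versus untreated control myocytes. IC50 is the concentration reducing this ratio to 50% of control.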

[6] = system: A549; assay: Activity against A549 cancer cell line.; format: functional, cell-based; details: Homo sapiens
[7] = system: L1210; assay: Antitumor activity against murine leukemia L1210 cell line.; format: functional, cell-based; details: Mus musculus; in short: as §2
[8] = system: MCF7; assay: Antitumor activity against human mammary carcinoma mitoxantrone-resistant […] breast cell line.; format: functional, cell-based
[9] = (§3) The quotient of the IC50 in the myocytes divided by the mean IC50 in the three cell lines; format: functional
In short: (§4)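 Calculated index: the myocyte IC50 divided by the mean IC50 across three tumor lines (sensitive L1210, melanoma UACC375, ovarian OVCAR3).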

[10] = system: UACC-375; assay: Antitumor activity against human melanoma UACC375 cell line.; format: functional, cell-based; in short: as §1
[11] = system: MCF7; assay: Antitumor activity against human mammary carcinoma doxorubicin-resistant […] breast cell line.; format: functional, cell-based
[12] = system: MCF7; assay: Antitumor activity against human mammary carcinoma sensitive […] breast cell line.; format: functional, cell-based
[13] = system: L1210; assay: Antitumor activity against sensitive L1210 murine leukemia cell lines.; format: functional, cell-based; details: Mus musculus; in short: as §2
[14] = system: WiDr; assay: Compound was tested for antitumor activity against The compound tested for activity against Human colon carcinoma sensitive WiDr cell line.; format: functional, cell-based
[15] = system: L1210; assay: Compound was tested for antitumor activity against Murine leukemia cell line (L1210).; format: functional, cell-based; details: Mus musculus; in short: as §2
[16] = system: MCF7; assay: Compound was tested for antitumor activityHuman mammary carcinoma Doxorubicin resistant […] breast cell line.; format: functional, cell-based; details: Homo sapiens
[17] = as §3; format: ADME, cell-based; details: myocytes versus three cell lines; read-out: Toxicity ratio; in short: as §4

IC50 [1] [nM]	IC50 [2] [nM]	IC50 [3] [nM]	IC50 [4] [nM]	IC50 [6] [nM]	IC50 [7] [nM]	IC50 [10] [nM]	IC50 [11] [nM]	IC50 [12] [nM]	IC50 [13] [nM]	IC50 [14] [nM]	IC50 [15] [nM]	IC50 [16] [nM]	SMILES	IC50 [5] [nM]	IC50 [8] [nM]	Toxicity ratio [9]	selectivity ratio [17]
17	22	5.4	20	7.1	6.7	4	20	13					CN(C)CCN1C(=O)c2cccc3cc4cc(O)ccc4c(c23)C1=O	404	17	40.4	
	77		120	61	50	77	100	32	25	100			CCOc1ccc2cc3cccc4c3c(c2c1)C(=O)N(CCN(C)C)C4=O	11300	15	188	
2220	5500		4700	820		7550		1200	6740		14800	2800	CN(C)CCN1C(=O)c2c(O)ccc3cc4ccccc4c(c23)C1=O	> 135000	1500	>20	
20	39		110	22	18	77	80	60					CN(C)CCN1C(=O)c2cccc3cc4c(Cl)cccc4c(c23)C1=O	1030	19		22.8
